Measurements reported in paper PMC8290212 (Bioorganic & medicinal chemistry letters, 2019).
“Also recorded” adds a separate entry of the source. Read-outs that look alike come from different tables or passages of the source. Marks after values point to notes of the source that are not given here.

Tests used:
[1] = test system: MDCK cells
[2] = test system: Influenza A virus H1N1, Influenza A/California/7/2009; format: cell-based
[3] = test system: Influenza A virus H5N1, Influenza A/Vietnam/1203/2004 × A/PR/8/34 (recombinant H5N1); assay: microbe, parasite or virus in culture; format: cell-based; settings: H5N1|PR/8, MDCK
[4] = in vitro; settings: dog
[5] = test system: IFN-β mRNA; assay: RT-PCR analysis of IFN-β mRNA in MDCK cells; format: cell-based; settings: MDCK infected with A/PR/8/34, MOI 2, 20 μM, 6 h
Summary of the method: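 MDCK cells infected with influenza A/PR/8/34 (MOI 2) and incubated with test compound (20 μM) for 6 h, then harvested. IFN-β mRNA detected by RT-PCR, with β-actin mRNA as reference. Poly(I:C)-induced cells were the positive control for IFN-β induction and RT-PCR. Uninfected cells received the same drug treatment and RT-PCR in parallel.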

[6] = test system: A/PR/8/34 strain of influenza A virus (H1N1); format: cell-based
[7] = microsomes; for Mouse Liver Microsomal Stability (% remaining) 0 min: 0 h; for Mouse Liver Microsomal Stability (% remaining) 15 min: 0.25 h; for Mouse Liver Microsomal Stability (% remaining) 30 min: 0.5 h
[8] = test system: NS1-pYES yeast strain; assay: Yeast-based NS1 assay: reversal of NS1-induced slow-growth phenotype; format: cell-based; settings: for restoration of yeast growth (reversal of slow growth phenotype): NS1-pYES strain, 50 μM, 22, 42 and 60 h
[9] = in vitro; settings: human, Caco-2, Efflux Ratio
[10] = test system: Caco-2 monolayer; settings: human, Caco-2, 2 h
[11] = Mouse liver microsomal stability

Compound | EC50 [2] | EC50 [3] [µM] | CC50 [4] [µM] | restoration of IFN-β mRNA levels in infected cells [5] | dose response in the TCID50 assay [6] | Mouse Liver Microsomal Stability (% remaining) 0 min [7] [% remaining] | Mouse Liver Microsomal Stability (% remaining) 15 min [7] [% remaining] | Mouse Liver Microsomal Stability (% remaining) 30 min [7] [% remaining] | restoration of yeast growth (reversal of slow growth phenotype) [8] | also measured
CCOc1cc(-c2c(C#N)c(O)nc3c2c(C)nn3-c2ccc(F)cc2)ccc1O [Compound 1] | single digit micromolar | 28.5 |  |  |  |  |  |  |  | Cytotoxicity towards host MDCK cells [1]: without toxicity
Cc1ccc(-n2nc(C)c3c(-c4ccc(O)c(O)c4)c(C#N)c(N)nc32)cc1C [Compound 4] | single digit micromolar |  | 24.5 | significantly restored IFN-β mRNA levels | successfully decreased viral titer with increasing concentration | 100 | 78 | 64 | show the same behavior | 
Cc1nn(-c2ccc(Cl)cc2)c2nc(N)c(C#N)c(-c3ccc(O)c(O)c3)c12 [Compound 6] |  |  | 24.5 | significantly restored IFN-β mRNA levels | successfully decreased viral titer with increasing concentration | 100 | 93 | 90 | show the same behavior | efflux ratio at 2 h [9]: 7.78
COc1cc(-c2c(C#N)c(N)nc3c2c(C)nn3-c2ccc(F)cc2)ccc1O [Compound 10] | single digit micromolar | 3.6 | 24.7 | significantly restored IFN-β mRNA levels | successfully decreased viral titer with increasing concentration | 100 | 74 | 60 | show the same behavior | 
COc1cc(-c2ccnc3c2c(C)nn3-c2ccc(C(F)(F)F)cc2)ccc1O [Compound 32] | sub-micromolar |  | 19.8 | significantly restored IFN-β mRNA levels | successfully decreased viral titer with increasing concentration | 100 | 66 | 45 | reversal of the slow growth phenotype; also recorded: reversed | Efflux Ratio [10]: 1.20^b; Cytotoxicity towards host MDCK cells ([1]; dog): did not affect cell viability at 5, 10, 50 and 100 μM; restoration of IFN-β mRNA levels in infected cells ([5]; listed as C00006): Restores IFN-β mRNA levels; selectivity index (SI) [6]: greater than 100 fold; viral suppression (TCID50) [6]: 3 log units; acute toxicity in yeast assay ([8]; 50 μM): does not display acute toxicity; efflux ratio at 2 h [9]: 2.29
COc1cc(-c2ccnc3c2c(C)nn3-c2cccc(C(F)(F)F)c2)ccc1O [Compound 33] |  |  | 24.5 |  |  |  |  |  | show the same behavior | Mouse Liver Microsomal Stability (% remaining) 0 min ([11]; 0 min): 100 % remaining; Mouse Liver Microsomal Stability (% remaining) 15 min ([11]; 15 min): 25 % remaining; Mouse Liver Microsomal Stability (% remaining) 30 min ([11]; 30 min): 16 % remaining
COc1cccc(-c2ccnc3c2c(C)nn3-c2ccc(F)cc2)c1 [Compound 37] |  |  |  |  |  |  |  |  |  | Cytotoxicity towards host MDCK cells [1]: exhibited cytotoxicity
NC(=O)c1ncn([C@@H]2O[C@H](CO)[C@@H](O)[C@H]2O)n1 [Ribavirin, reference compound] |  | 32.2 |  |  |  |  |  |  |  | 
